The text below walks through data of ChEMBL document CHEMBL3580583, “17-Norpimaranes and (9βH)-17-Norpimaranes from the Tuber of Icacina trichantha” (J Nat Prod, 2015).

What all share (assay type): functional, cell-based
In one assay the test system is OVCAR-3. The assay can be described thus: Cytotoxicity against human OVCAR3 cells assessed as cell viability after 72 hrs by commercial absorbance assay. The settings on record: OVCAR-3, 72 h. The procedure, abridged: (§1)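 Cells from ATCC grown at 37°C, 5% CO₂ in RPMI 1640 with 10% FBS, penicillin 100 units/mL and streptomycin 100 µg/mL. Log-phase cells were trypsinized, washed twice, seeded at 5,000/well and incubated overnight. Samples in DMSO were added at 20, 4, 0.8, 0.16 and 0.032 µM (0.5% DMSO) for 72 h at 37°C. Viability was read by CellTiter 96 AQueous One absorbance; IC₅₀ relative to DMSO control.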

The next assay deals with MDA-MB-231. Kind of assay: Cytotoxicity against human MDA-MB-231 cells assessed as cell viability after 72 hrs by commercial absorbance assay. The note with it: MDA-MB-231, 72 h. A digest of the protocol: as §1
The test system of another assay is MDA-MB-435. Kind of assay: Cytotoxicity against human MDA-MB-435 cells assessed as cell viability after 72 hrs by commercial absorbance assay. The note with it: MDA-MB-435, 72 h. A digest of the protocol:
as §1

As for `C[C@@]12CC[C@@H]3C(=C[C@H]4OC(=O)[C@]5(C)[C@H]4[C@]34CCC5(O)OC4)[C@]1(O)OC[C@H]2O`, the values for the IC50 in the assay on OVCAR-3, with MDA-MB-231 and with MDA-MB-435 were 7.55 µM, 7.3 µM and 1.25 µM, respectively.
On the same counts, the results for `C[C@@]12CC[C@@H]3C(=C[C@H]4OC(=O)[C@]5(C)[C@H]4[C@]34CCC5(O)OC4)[C@@H]1OC[C@H]2O` are 4.12 µM, 3.74 µM and 1.65 µM.
Turning to `C[C@]12C(=O)O[C@@H]3C[C@H]4C5=C(CC[C@H]4[C@@]4(CCC1(O)OC4)[C@@H]32)C(=O)CO5`, the IC50 was 1.05 µM in the assay on OVCAR-3, 0.67 µM in the assay with MDA-MB-231 and 0.66 µM with MDA-MB-435.
For the molecule `C[C@]12C(=O)O[C@@H]3C[C@H]4c5occc5C(=O)C[C@H]4[C@@]4(COC1(O)C[C@@H]4O)[C@@H]32`, the IC50 came out at 18.7 µM in the assay with OVCAR-3, 10.8 µM in the assay on MDA-MB-231 and 6.44 µM in the assay on MDA-MB-435.
On the same counts, the results for `C[C@]12C(=O)O[C@@H]3Cc4c(ccc5ccoc45)C4(CCC1(O)OC4)[C@@H]32` (stereo partly specified) are 17.8 µM, above 20 µM and above 20 µM.
In the case of `COc1cc2c(c3occc13)C[C@H]1OC(=O)[C@]3(C)[C@H]1C21CCC3(O)OC1` (stereo partly specified), the IC50 in the assay on OVCAR-3, with MDA-MB-231 and in the assay with MDA-MB-435 was above 20 µM each time.
On to `COc1cc2c(c3occc13)C[C@H]1OC(=O)[C@]3(C)[C@H]1[C@@]21CO[C@](O)(C1)[C@@H]3O`, for which the IC50 with OVCAR-3, in the assay with MDA-MB-231 and with MDA-MB-435 was above 20 µM in each case.
In the case of `COc1cc2c(c3occc13)C[C@H]1OC(=O)[C@]3(C)[C@H]1[C@@]21CO[C@](O)(C1)[C@H]3O`, the IC50 in the assay with OVCAR-3, with MDA-MB-231 and in the assay with MDA-MB-435 was above 20 µM throughout.
As for `C[C@]12C(=O)O[C@@H]3C[C@H]4c5occc5C(=O)C[C@H]4C4(CCC1(O)OC4)[C@@H]32` (stereo partly specified), the IC50 in the assay on OVCAR-3, with MDA-MB-231 and with MDA-MB-435 was above 20 µM in each case.
With `C[C@]12C(=O)O[C@@H]3C[C@@]4(O)c5occc5C(=O)C[C@H]4C4(CCC1(O)OC4)[C@@H]32` (stereo partly specified), the IC50 in the assay on OVCAR-3 was determined as 10.5 µM; in the assay on MDA-MB-231 it was 8.94 µM; with MDA-MB-435, 6.16 µM.
As to `C[C@]12C(=O)O[C@@H]3C[C@@H]4[C@@H](CCC5=CC(=O)O[C@@H]54)C4(CCC1(O)OC4)[C@@H]32` (stereo partly specified), the IC50 with OVCAR-3, in the assay on MDA-MB-231 and in the assay with MDA-MB-435 was above 20 µM each time.
As for `CC[C@]1(O)C[C@@H]2CN(CCc3c([nH]c4ccccc34)[C@@](C(=O)OC)(c3cc4c(cc3OC)N(C)[C@H]3[C@@](O)(C(=O)OC)[C@H](OC(C)=O)[C@]5(CC)C=CCN6CC[C@]43[C@@H]65)C2)C1` [VINBLASTINE], the IC50 in the assay on OVCAR-3 was 0.00182 µM; with MDA-MB-231, 0.00878 µM; in the assay on MDA-MB-435, 0.00049 µM.

What is called IC50 is the midpoint of a concentration-inhibition curve.
